Results from ChEMBL document CHEMBL4842338, “System-oriented optimization of multi-target 2,6-diaminopurine derivatives: Easily accessible broad-spectrum antivirals active against flaviviruses, influenza virus and SARS-CoV-2” (Eur J Med Chem, 2021).
The source made the active and inactive calls. No cut-off for these calls is given here.

Experiments:
[1] = target: CDK9/cyclin T1 (Homo sapiens, UniProt P50750); assay: Inhibition of human full length CDK9/ His-tagged cT1 assessed as residual activity at 5 uM using CDKtide as a substrate in the presence of BSA incubated for 10 mins by scintillation counting analysis relative to control; assay type: protein-complex assay; conditions: full length CDK9/His-tagged cyclin T1 complex, probe CDKtide, read-out: Activity
In short: (§1)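 Compounds at fixed 5 μM; 10–50 ng kinase, substrate and NP-40/BSA per supplementary table, 10 μL at 30 °C for 10 min in low-binding tubes. Reactions spotted on filter, dried, scintillation counted. Mean ± SD of two independent experiments.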

[2] = Selectivity index, ratio of CC50 for human A549 cells to IC50 for Influenza A Puerto Rico/8/34/H1N1 infected in human A549 cells; assay type: toxicity, cell-based; conditions: read-out: Selectivity Index
In short: (§2)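 MDCK or A549 cells (2.5 × 10⁵/well) infected with A/Puerto Rico/8/34 H1N1 for 1 h at 37 °C, then washed. Compound (0.5–20 μM) added in 2% FBS medium for 24 h, with DMSO final ≤0.2%. Virus in supernatants read by hemagglutination. CC₅₀ by MTT (2 × 10⁴ cells/well, same concentrations, 24 h, absorbance 570 nm). SI = CC₅₀/IC₅₀.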

[3] = target: Abl (Tyrosine-protein kinase ABL1) (Homo sapiens, UniProt P00519); assay: Inhibition of human recombinant N terminal His6 tagged Abl (27 to end residue) assessed as residual activity at 5 uM using KKGEAIYAADFA-NH2 as a substrate in the presence of NP-40 incubated for 10 mins by scintillation counting analysis relative to control; conditions: probe KKGEAIYAADFA-NH2, read-out: Activity; in short: as §1
[4] = target: Src (Proto-oncogene tyrosine-protein kinase Src) (Homo sapiens, UniProt P12931); assay: Inhibition of human recombinant N terminal His6 tagged full length Src assessed as residual activity at 5 uM using KVEKIGEGTYGVVYK as a substrate in the presence of NP-40 incubated for 10 mins by scintillation counting analysis relative to control; conditions: probe KVEKIGEGTYGVVYK, read-out: Activity; in short: as §1
[5] = Inhibition of Dengue virus 2 […] RNA dependent RNA polymerase incubated for 10 mins by picogreen staining based fluorescent analysis (Rvb= 0.27+/-0.03 uM); design: species or system dengue virus type 2
[6] = tested on: MDCK; assay: Cytotoxicity against MDCK cells assessed as reduction in cell viability measured after 24 hrs by MTT assay; assay type: cell-based, Canis lupus familiaris; conditions: dog, mdck, 24 h
[7] = target: Fyn (Tyrosine-protein kinase Fyn) (Homo sapiens, UniProt P06241); assay: Inhibition of human recombinant N terminal His6 tagged full length Fyn assessed as residual activity at 5 uM using […] as a substrate in the presence of NP-40 incubated for 10 mins by scintillation counting analysis relative to control; conditions: probe […], read-out: Activity; in short: as §1
[8] = Selectivity index, ratio of CC50 for MDCK cells to IC50 for Influenza A Puerto Rico/8/34/H1N1 infected in MDCK cells; assay type: toxicity, cell-based; conditions: dog, read-out: Selectivity Index; in short: as §2
[9] = tested on: Zika virus; assay: Antiviral activity against Zika virus H/PF/2013 infected in pre-seeded Huh-7 cells assessed as inhibition of viral replication incubated for 72 hrs by immunodetection based secondary yield reduction assay; assay type: functional, organism-based; conditions: H/PF/2013, Huh-7, 72 h
[10] = Inhibition of full length ZIKV NS5-MTase domain using 7MeGpppAC4 as a substrate incubated for 30 mins by filter binding assay; design: species or system Zika virus
[11] = tested on: A549; assay: Cytotoxicity against human A549 cells assessed as reduction in cell viability measured after 24 hrs by MTT assay; assay type: cell-based; conditions: a549, 24 h
[12] = tested on: Influenza A virus; assay: Antiviral activity against Influenza A Puerto Rico/8/34/H1N1 infected in human A549 cells assessed as inhibition of viral replication after 24 hrs by hemagglutination assay; assay type: functional, organism-based; conditions: A/Puerto Rico/8/1934(H1N1), A549, 24 h
[13] = Selectivity index, ratio of CC50 for human Huh-7 cells to IC50 for Dengue virus serotype 2 New Guinea C infected in pre-seeded Huh-7 cells assessed as inhibition of viral replication incubated for 72 hrs by immunodetection based secondary yield reduction assay; assay type: toxicity, cell-based; conditions: read-out: Selectivity Index
[14] = Selectivity index, ratio of CC50 for human Huh-7 cells to IC50 for Zika virus H/PF/2013 infected in pre-seeded Huh-7 cells assessed as inhibition of viral replication incubated for 72 hrs by immunodetection based secondary yield reduction assay; assay type: toxicity, cell-based; conditions: read-out: Selectivity Index
[15] = tested on: dengue virus type 2; assay: Antiviral activity against Dengue virus serotype 2 New Guinea C infected in pre-seeded Huh-7 cells assessed as inhibition of viral replication incubated for 72 hrs by immunodetection based secondary yield reduction assay; assay type: functional, organism-based; conditions: Dengue virus, New Guinea C, Huh-7, 72 h; read-out: IC50
[16] = Cytotoxicity against human Huh-7 cells assessed as reduction in cell viability by Celltiter-Glo luminescent cell viability assay; assay type: cell-based; conditions: Huh-7 cells
In short: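 Compound-exposed cells assessed by CellTiter-Glo luminescence versus DMSO control; CC50 from dose-response.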

[17] = Inhibition of full length ZIKA virus NS5 RNA dependent RNA polymerase incubated for 10 mins by picogreen staining based fluorescent analysis (Rvb= 1+/-0.2 uM)
[18] = Inhibition of DENV NS5-MTase domain using GpppA2'OMe-RNA74 as a substrate incubated for 30 mins by filter binding assay; design: species or system dengue virus type 2
In short: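 MTase (1 μM) incubated with increasing inhibitor in 40 mM Tris-HCl pH 7.5, 5 mM DTT, 10 μM AdoMet ([3H]-labelled), 0.5 μM GpppA2′OMe-RNA74 substrate, 30 °C for 30 min; stopped in ice-cold 100 μM AdoHcy; DEAE filter binding, scintillation counting.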

[19] = tested on: Influenza A virus; assay: Antiviral activity against Influenza A Puerto Rico/8/34/H1N1 infected in MDCK cells assessed as inhibition of viral replication measured in supernatants of infected cells after 24 hrs by hemagglutination assay; assay type: functional, organism-based; conditions: A/Puerto Rico/8/1934(H1N1)
[20] = target: PIK3CA (Phosphatidylinositol 4,5-bisphosphate 3-kinase catalytic subunit alpha isoform) (Homo sapiens, UniProt P42336); assay: Inhibition of human full length PIK3CA assessed as residual activity at 5 uM using PI:PS (1:3) as a substrate incubated for 10 mins by scintillation counting analysis relative to control; conditions: full length PIK3CA enzyme, probe PI:PS (1:3), read-out: Activity
In short: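 Radiometric kinase reaction with 10–50 ng enzyme and compound fixed at 5 μM, 10 μL at 30 °C for 10 min. Reactions spotted on filter and counted by scintillation. Residual activity is the mean ± SD of two independent experiments.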

[21] = Inhibition of full length Dengue virus 2 NS5 RNA dependent RNA polymerase incubated for 10 mins by picogreen staining based fluorescent analysis (Rvb= 0.32+/-0.05 uM); design: species or system dengue virus type 2
[22] = Selectivity index, ratio of CC50 for human Huh-7 cells to IC50 for West Nile virus lineage 1 (Italy/2009) infected in pre-seeded Huh-7 cells assessed as inhibition of viral replication incubated for 48 hrs by immunodetection based plaque reduction assay; assay type: toxicity, cell-based; conditions: read-out: Selectivity Index
[23] = tested on: West Nile virus; assay: Antiviral activity against West Nile virus lineage 1 (Italy/2009) infected in pre-seeded Huh-7 cells assessed as inhibition of viral replication incubated for 48 hrs by immunodetection based direct yield reduction assay; assay type: functional, organism-based; conditions: West Nile virus, lineage 1 (Italy/2009), Huh-7, 48 h; read-out: IC50
[24] = tested on: Huh-7; assay: Effect on formation of DENV replication complex in human Huh-7 cells assessed as reduction in expression of NS3 at 100 uM measured after 8 to 24 hrs by DAPI staining based confocal microscopy analysis; assay type: functional, cell-based; conditions: time 8-24 hrs
In short: (§3)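 Huh-7 cells (1 × 10⁴) on coverslips infected with DENV-2 (MOI 0.05), treated (100 or 50 μM as listed), fixed in 4% paraformaldehyde at 8, 12, 16, 24 h; anti-NS3/anti-NS5 with Alexa 488/568 secondaries, DAPI; confocal, 5 random fields at 40×; % positive cells; 2-way ANOVA with Dunnett.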

[25] = Selectivity index, ratio of CC50 for human Huh-7 cells to IC50 for Dengue virus serotype 2 New Guinea C infected in pre-seeded Huh-7 cells assessed as inhibition of viral replication incubated for 72 hrs by immunodetection based direct yield reduction assay; assay type: toxicity, cell-based; conditions: read-out: Selectivity Index
In short: (§4)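 Direct yield reduction in Huh7 cells (7000/well), infected with 50 TCID₅₀ of DENV or ZIKV, or 25 TCID₅₀ of WNV. Adsorption 1 h at 37 °C, then virus removed and serial compound dilutions added. Incubated 72 h (DENV, ZIKV) or 48 h (WNV). Viral antigen immunodetected on the monolayer. IC₅₀ by non-linear regression, mean of three experiments. SI = CC₅₀ (Huh7, CellTiter-Glo luminescence)/IC₅₀.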

[26] = tested on: dengue virus type 2; assay: Antiviral activity against Dengue virus serotype 2 New Guinea C infected in pre-seeded Huh-7 cells assessed as inhibition of viral replication incubated for 72 hrs by immunodetection based direct yield reduction assay; assay type: functional, organism-based; conditions: Dengue virus, New Guinea C, Huh-7, 72 h; read-out: IC50
[27] = tested on: Zika virus; assay: Antiviral activity against Zika virus H/PF/2013 infected in pre-seeded Huh-7 cells assessed as inhibition of viral replication incubated for 72 hrs by immunodetection based plaque reduction assay; assay type: functional, organism-based; conditions: H/PF/2013, Huh-7, 72 h
[28] = tested on: Huh-7; assay: Effect on formation of DENV replication complex in human Huh-7 cells assessed as reduction in expression of NS5 at 100 uM measured after 8 to 24 hrs by DAPI staining based confocal microscopy analysis; assay type: functional, cell-based; conditions: time 8-24 hrs; in short: as §3
[29] = Selectivity index, ratio of CC50 for human Huh-7 cells to IC50 for Dengue virus serotype 2 New Guinea C infected in pre-seeded Huh-7 cells assessed as inhibition of viral replication incubated for 72 hrs by immunodetection based plaque reduction assay; assay type: toxicity, cell-based; conditions: read-out: Selectivity Index
[30] = tested on: Zika virus; assay: Antiviral activity against Zika virus H/PF/2013 infected in pre-seeded Huh-7 cells assessed as inhibition of viral replication incubated for 72 hrs by immunodetection based direct yield reduction assay; assay type: functional, organism-based; conditions: H/PF/2013, Huh-7, 72 h; in short: as §4
[31] = Selectivity index, ratio of CC50 for human Huh-7 cells to IC50 for Zika virus H/PF/2013 infected in pre-seeded Huh-7 cells assessed as inhibition of viral replication incubated for 72 hrs by immunodetection based plaque reduction assay; assay type: toxicity, cell-based; conditions: read-out: Selectivity Index
[32] = tested on: Huh-7; assay: Effect on formation of DENV replication complex in human Huh-7 cells assessed as reduction in NS5 translocation into nucleus at 100 uM measured after 16 to 24 hrs by DAPI staining based confocal microscopy analysis; assay type: functional, cell-based; conditions: time 16-24 hrs; in short: as §3
[33] = tested on: Huh-7; assay: Effect on formation of DENV replication complex in human Huh-7 cells assessed as reduction NS3 translocation into cytoplasm at 100 uM measured after 16 to 24 hrs by DAPI staining based confocal microscopy analysis; assay type: functional, cell-based; conditions: time 16-24 hrs; in short: as §3
[34] = Selectivity index, ratio of CC50 for human Huh-7 cells to IC50 for West Nile virus lineage 1 (Italy/2009) infected in pre-seeded Huh-7 cells assessed as inhibition of viral replication incubated for 48 hrs by immunodetection based direct yield reduction assay; assay type: toxicity, cell-based; conditions: read-out: Selectivity Index; in short: as §4
[35] = Selectivity index, ratio of CC50 for human Huh-7 cells to IC50 for Zika virus H/PF/2013 infected in pre-seeded Huh-7 cells assessed as inhibition of viral replication incubated for 72 hrs by immunodetection based direct yield reduction assay; assay type: toxicity, cell-based; conditions: read-out: Selectivity Index; in short: as §4
[36] = tested on: West Nile virus; assay: Antiviral activity against West Nile virus lineage 1 (Italy/2009) infected in pre-seeded Huh-7 cells assessed as inhibition of viral replication incubated for 48 hrs by immunodetection based plaque reduction assay; assay type: functional, organism-based; conditions: Huh-7, 48 h

Src (Proto-oncogene tyrosine-protein kinase Src), sequence (P12931 2-536 limits assumed): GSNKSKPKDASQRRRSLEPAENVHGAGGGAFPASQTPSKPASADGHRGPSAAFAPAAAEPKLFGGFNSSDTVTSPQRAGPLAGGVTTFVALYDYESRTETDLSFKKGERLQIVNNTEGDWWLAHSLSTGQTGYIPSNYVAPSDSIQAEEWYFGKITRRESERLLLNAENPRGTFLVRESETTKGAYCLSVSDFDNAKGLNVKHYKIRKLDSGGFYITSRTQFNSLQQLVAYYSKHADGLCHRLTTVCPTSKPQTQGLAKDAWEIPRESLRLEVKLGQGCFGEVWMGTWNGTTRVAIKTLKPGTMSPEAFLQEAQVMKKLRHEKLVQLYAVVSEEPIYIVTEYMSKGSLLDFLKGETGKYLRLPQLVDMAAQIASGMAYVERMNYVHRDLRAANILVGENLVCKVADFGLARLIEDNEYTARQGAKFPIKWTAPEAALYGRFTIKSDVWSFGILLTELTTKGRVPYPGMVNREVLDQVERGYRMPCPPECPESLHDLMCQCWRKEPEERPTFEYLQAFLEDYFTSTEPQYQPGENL
Fyn (Tyrosine-protein kinase Fyn), sequence (P06241 whole entry): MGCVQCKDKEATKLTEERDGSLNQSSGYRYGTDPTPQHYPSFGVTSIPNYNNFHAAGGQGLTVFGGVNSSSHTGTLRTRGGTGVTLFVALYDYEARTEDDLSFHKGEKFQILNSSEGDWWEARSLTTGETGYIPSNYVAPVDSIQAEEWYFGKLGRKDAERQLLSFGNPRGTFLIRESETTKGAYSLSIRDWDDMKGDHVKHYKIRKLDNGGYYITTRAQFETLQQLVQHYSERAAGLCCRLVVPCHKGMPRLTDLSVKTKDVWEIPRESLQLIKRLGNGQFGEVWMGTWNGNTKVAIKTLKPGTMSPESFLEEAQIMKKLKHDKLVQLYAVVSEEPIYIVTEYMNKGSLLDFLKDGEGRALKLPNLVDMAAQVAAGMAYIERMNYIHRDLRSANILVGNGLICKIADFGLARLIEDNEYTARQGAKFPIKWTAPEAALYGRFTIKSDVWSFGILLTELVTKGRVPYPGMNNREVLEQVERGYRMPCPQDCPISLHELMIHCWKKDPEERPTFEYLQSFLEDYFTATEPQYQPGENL
PIK3CA (Phosphatidylinositol 4,5-bisphosphate 3-kinase catalytic subunit alpha isoform), sequence (P42336 whole entry, canonical isoform): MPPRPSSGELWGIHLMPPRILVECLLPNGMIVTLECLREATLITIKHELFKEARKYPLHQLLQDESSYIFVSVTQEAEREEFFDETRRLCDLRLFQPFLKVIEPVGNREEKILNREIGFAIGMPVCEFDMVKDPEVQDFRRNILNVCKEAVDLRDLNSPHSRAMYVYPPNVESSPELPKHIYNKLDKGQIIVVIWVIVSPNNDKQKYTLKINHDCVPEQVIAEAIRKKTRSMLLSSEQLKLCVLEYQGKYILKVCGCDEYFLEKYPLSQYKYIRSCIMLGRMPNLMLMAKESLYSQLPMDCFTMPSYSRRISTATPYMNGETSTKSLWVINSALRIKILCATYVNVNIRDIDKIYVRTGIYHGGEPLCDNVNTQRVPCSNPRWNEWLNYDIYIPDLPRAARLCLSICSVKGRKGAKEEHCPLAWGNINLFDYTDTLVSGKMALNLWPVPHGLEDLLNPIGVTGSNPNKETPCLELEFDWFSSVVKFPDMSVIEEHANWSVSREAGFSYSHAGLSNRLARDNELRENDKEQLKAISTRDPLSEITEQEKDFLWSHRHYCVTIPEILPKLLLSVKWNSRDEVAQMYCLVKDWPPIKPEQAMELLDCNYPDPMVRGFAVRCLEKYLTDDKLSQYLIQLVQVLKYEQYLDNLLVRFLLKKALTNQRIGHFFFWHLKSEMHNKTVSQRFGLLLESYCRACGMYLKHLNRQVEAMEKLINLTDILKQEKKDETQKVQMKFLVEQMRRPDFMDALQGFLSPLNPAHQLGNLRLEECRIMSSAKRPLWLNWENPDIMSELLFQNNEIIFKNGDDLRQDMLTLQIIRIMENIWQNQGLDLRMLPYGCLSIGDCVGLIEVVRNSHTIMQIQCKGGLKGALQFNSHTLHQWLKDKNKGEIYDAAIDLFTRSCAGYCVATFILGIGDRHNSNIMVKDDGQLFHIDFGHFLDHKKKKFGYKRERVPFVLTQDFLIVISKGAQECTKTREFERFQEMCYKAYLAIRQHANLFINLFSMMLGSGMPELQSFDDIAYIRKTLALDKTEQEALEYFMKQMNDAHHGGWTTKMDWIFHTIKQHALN
CDK9/cyclin T1, sequence (O60563 whole entry): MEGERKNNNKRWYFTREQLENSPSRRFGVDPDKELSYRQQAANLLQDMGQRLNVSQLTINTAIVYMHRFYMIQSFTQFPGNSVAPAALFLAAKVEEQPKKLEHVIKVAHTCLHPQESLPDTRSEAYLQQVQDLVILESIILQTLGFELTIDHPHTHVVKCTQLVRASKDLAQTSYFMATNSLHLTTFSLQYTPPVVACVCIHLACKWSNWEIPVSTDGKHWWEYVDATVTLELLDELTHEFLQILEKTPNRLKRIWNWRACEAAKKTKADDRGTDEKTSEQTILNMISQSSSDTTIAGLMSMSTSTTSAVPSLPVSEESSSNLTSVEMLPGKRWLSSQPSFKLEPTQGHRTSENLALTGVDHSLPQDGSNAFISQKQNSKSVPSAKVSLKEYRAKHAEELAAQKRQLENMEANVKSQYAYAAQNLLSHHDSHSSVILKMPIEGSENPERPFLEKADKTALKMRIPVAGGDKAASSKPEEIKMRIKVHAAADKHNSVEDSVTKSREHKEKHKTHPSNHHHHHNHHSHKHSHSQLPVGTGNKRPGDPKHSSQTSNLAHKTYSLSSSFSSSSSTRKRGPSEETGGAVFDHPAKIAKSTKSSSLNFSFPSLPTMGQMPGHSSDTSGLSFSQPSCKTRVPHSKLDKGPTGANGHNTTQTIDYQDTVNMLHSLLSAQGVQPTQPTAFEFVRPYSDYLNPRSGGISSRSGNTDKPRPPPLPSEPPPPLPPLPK
CDK9/cyclin T1, sequence (P50750 whole entry): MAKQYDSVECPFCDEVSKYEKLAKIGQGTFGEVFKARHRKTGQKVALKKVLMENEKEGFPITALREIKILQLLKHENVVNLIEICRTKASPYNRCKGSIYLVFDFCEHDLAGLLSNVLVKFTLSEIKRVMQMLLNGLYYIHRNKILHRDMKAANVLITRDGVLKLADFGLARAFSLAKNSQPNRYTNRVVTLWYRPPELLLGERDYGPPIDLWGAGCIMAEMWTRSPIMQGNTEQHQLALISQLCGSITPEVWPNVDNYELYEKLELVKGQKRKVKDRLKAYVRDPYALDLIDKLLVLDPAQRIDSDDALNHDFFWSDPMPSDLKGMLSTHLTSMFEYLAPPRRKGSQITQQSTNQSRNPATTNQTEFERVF
Abl (Tyrosine-protein kinase ABL1), sequence (P00519 whole entry): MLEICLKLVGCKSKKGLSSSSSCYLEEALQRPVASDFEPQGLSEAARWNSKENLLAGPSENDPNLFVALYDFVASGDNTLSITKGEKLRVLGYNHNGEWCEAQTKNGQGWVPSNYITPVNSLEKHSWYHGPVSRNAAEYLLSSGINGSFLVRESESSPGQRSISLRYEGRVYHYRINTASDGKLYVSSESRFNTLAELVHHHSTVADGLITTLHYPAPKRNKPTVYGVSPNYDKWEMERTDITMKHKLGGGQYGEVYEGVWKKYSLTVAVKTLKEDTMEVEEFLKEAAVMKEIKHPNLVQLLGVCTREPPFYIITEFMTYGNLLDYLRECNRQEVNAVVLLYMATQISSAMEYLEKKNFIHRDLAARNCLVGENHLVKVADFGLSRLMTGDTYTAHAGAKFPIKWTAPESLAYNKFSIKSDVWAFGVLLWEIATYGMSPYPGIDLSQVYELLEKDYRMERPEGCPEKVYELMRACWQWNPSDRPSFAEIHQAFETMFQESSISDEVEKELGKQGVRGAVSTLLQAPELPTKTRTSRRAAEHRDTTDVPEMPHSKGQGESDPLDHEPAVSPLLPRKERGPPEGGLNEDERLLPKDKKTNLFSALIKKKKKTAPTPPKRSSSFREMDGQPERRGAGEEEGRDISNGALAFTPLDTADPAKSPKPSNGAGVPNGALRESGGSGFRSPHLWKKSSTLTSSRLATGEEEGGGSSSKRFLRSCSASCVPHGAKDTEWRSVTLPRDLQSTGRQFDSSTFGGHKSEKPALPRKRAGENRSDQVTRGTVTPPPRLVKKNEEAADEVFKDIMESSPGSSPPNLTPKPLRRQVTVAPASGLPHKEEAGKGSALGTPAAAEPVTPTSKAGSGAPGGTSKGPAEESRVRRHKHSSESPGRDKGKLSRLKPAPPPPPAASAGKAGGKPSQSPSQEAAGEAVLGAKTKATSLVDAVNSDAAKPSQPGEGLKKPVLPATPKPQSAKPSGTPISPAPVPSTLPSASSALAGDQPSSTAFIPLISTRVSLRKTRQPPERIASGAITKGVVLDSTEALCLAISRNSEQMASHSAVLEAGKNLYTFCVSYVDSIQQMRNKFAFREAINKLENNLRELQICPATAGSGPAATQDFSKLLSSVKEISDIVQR

Fc1cccc(Nc2nc(NCCOc3ccccc3)nc3[nH]cnc23)c1
activity at 10 min, 5 µM [1]: 87% | selectivity ratio [2]: 2.8 | activity at 10 min, 5 µM [3]: 54% | activity at 10 min, 5 µM [4]: 45% | IC50 [5]: 31.2 µM | CC50 [6]: 77 µM | activity at 10 min, 5 µM [7]: > 98% | selectivity ratio [8]: 5.5 | IC50 [9]: 2.9 µM | IC50 [10]: Not Active | CC50 [11]: 58 µM | IC50 [12]: 20.8 µM | selectivity ratio at 72 h [13]: 17 | selectivity ratio at 72 h [14]: 68 | IC50 [15]: 12 µM | CC50 [16]: 200 µM | IC50 [17]: 18.9 µM | IC50 [18]: Not Active | IC50 [19]: 14 µM | activity at 10 min, 5 µM [20]: 69% | IC50 [21]: > 100 µM

CC(C)OC(=O)[C@H](C)N[P@](=O)(OC[C@H]1O[C@@H](n2ccc(=O)[nH]c2=O)[C@](C)(F)[C@@H]1O)Oc1ccccc1 [SOFOSBUVIR]
selectivity ratio at 48 h [22]: 166 | IC50 [23]: 1.7 µM | Activity [24]: Active | selectivity ratio at 72 h [25]: 43 | IC50 [26]: 4.6 µM | IC50 [27]: 2 µM | Activity [28]: Active | selectivity ratio at 72 h [29]: 50 | IC50 [9]: 3.2 µM | IC50 [30]: 2.7 µM | selectivity ratio at 72 h [13]: 42 | selectivity ratio at 72 h [14]: 62 | selectivity ratio at 72 h [31]: 100 | Activity [32]: Active | IC50 [15]: 4.7 µM | Activity [33]: inactive | CC50 [16]: 200 µM | selectivity ratio at 48 h [34]: 117 | selectivity ratio at 72 h [35]: 74 | IC50 [36]: 1.2 µM
